Measurements as given in ChEMBL document CHEMBL2169854, “New insight into the central benzodiazepine receptor-ligand interactions: design, synthesis, biological evaluation, and molecular modeling of 3-substituted 6-phenyl-4H-imidazo[1,5-a][1,4]benzodiazepines and related compounds” (J Med Chem, 2011).
Active and inactive are the calls of the source. No cut-off for these calls is given here.

What was measured:
Mus musculus [1] = assay: Anxiolytic effect in mouse assessed as increase in time spent in light compartment at 1 mg/kg, ip by light/dark box test; assay type: functional, organism-based; parameters: dose 1 mg/kg
Summary of the method: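 Male mice were used. Compound was given orally as a suspension in 1% CMC; diazepam was given ip in saline; volume 10 mL/kg. Each mouse was placed in the lit side of a two-compartment light/dark box and observed for 5 min, scoring time in the light and transfers. Groups were compared by ANOVA with Fisher PLSD.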

Mus musculus [2] = assay: Myorelaxant activity in mouse assessed as motor coordination measuring number of falls at 1 mg/kg, ip measured for 30 seconds after 45 mins of compound administration by rotarod test; assay type: functional, organism-based; parameters: dose 1 mg/kg
[3] = Displacement of [3H]flumazenil from central benzodiazepine receptor in human cortical membrane after 90 mins by beta liquid scintillation counting; assay type: cell membranes
[4] = Displacement of [3H]flumazenil from central benzodiazepine receptor in bovine cortical membrane after 90 mins by beta liquid scintillation counting; assay type: cell membranes, Bos taurus
Summary of the method: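 At least six concentrations spanning 3 log units were tested in 2% DMSO. Ki was obtained by Cheng–Prusoff (Kd 0.85 nM bovine, 0.91 nM human), mean of three determinations.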

Homo sapiens = species on record: Homo sapiens; assay: Ratio of Ki for central benzodiazepine receptor in human cortical membrane to Ki for central benzodiazepine receptor in human cortical membrane in presence of 50 uM GABA; assay type: cell membranes
Rattus norvegicus [5] = species on record: Rattus norvegicus; assay: Antagonist activity at central benzodiazepine receptor in Sprague-Dawley rat cerebrocortical synaptoneurosomes assessed as effect on GABA-induced [36]chloride ion flow after 10 seconds by beta liquid scintillation counting; assay type: functional
Summary of the method: (§1)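 Cerebral cortex from male Sprague-Dawley rats was homogenised and filtered, and synaptoneurosomes were washed in HEPES pH 7 buffer (145 mM NaCl, 5 mM KCl, 5 mM MgCl2, 1 mM CaCl2, 10 mM glucose). Aliquots of 1.5–2 mg protein were preincubated 10 min at 30 C. Drug was added with 0.2 μCi 36Cl−, uptake was stopped at 10 s, and filter-bound radioactivity was counted by scintillation.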

Bos taurus = species on record: Bos taurus; assay: Ratio of Ki for central benzodiazepine receptor in bovine cortical membrane to Ki for central benzodiazepine receptor in bovine cortical membrane in presence of 50 uM GABA; assay type: cell membranes
Rattus norvegicus [6] = species on record: Rattus norvegicus; assay: Agonist activity at central benzodiazepine receptor in Sprague-Dawley rat cerebrocortical synaptoneurosomes assessed as increase in GABA-induced [36]chloride ion flow after 10 seconds by beta liquid scintillation counting; assay type: functional; summary of the method: as §1
[7] = target: T1, GABA-A receptor; alpha-1/beta-2/gamma-2 (Homo sapiens) (UniProt P14867+P47870+P18507); assay: (§2) Modulation of human recombinant GABA-A alpha1beta2gamma2L receptor expressed in Xenopus laevis oocytes assessed as effect on GABA-induced chloride current at 10 uM incubated 60 seconds before addition of GABA measured after 30 seconds at holding potential -70 mV by two-microelectrode voltage clamp technique relative to control; assay type: cell-based; details: Oocyte
Oocyte [8] = assay: as §2, with “alpha5beta2gamma2L” for “alpha1beta2gamma2L”; assay type: cell-based
[9] = target: T2, GABA A receptor alpha-1/beta-1/gamma-2 (Homo sapiens) (UniProt P14867+P18507+P18505); assay: as §2, with “alpha1beta1gamma2L” for “alpha1beta2gamma2L”, “1” for “10”; assay type: cell-based; details: Oocyte
[10] = target: T1, GABA-A receptor; alpha-1/beta-2/gamma-2 (Homo sapiens); assay: as §2, with “Antagonist at” for “Modulation of”, “blockade of diazepam-induced potentiation of” for “effect on”, “technique” for “technique relative to control”; assay type: functional, cell-based; details: Oocyte
Summary of the method: (§3)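 Oocytes expressing human α1β2γ2L, α2β1γ2L or α5β2γ2L receptors were clamped at −70 mV. Compound at 10 μM was tested against the enhancement of the GABA EC10 response by 1.0 μM diazepam, with 60 s preapplication and 30 s coapplication. The response was expressed as percent potentiation, from 2–3 oocytes.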

[11] = target: T2, GABA A receptor alpha-1/beta-1/gamma-2 (Homo sapiens); assay: (§4) Antagonist at human recombinant GABA-A alpha1beta1gamma2L receptor expressed in Xenopus laevis oocytes assessed as blockade of diazepam-induced potentiation of GABA-induced chloride current at 10 uM incubated 60 seconds before addition of GABA measured after 30 seconds at holding potential -70 mV by two-microelectrode voltage clamp technique; assay type: functional, cell-based; details: Oocyte
Oocyte [12] = assay: as §2, with “alpha5beta2gamma2L” for “alpha1beta2gamma2L”, “1” for “10”; assay type: cell-based
Oocyte [13] = assay: as §4, with “alpha5beta2gamma2L” for “alpha1beta1gamma2L”; assay type: functional, cell-based; summary of the method: as §3
[14] = target: T2, GABA A receptor alpha-1/beta-1/gamma-2 (Homo sapiens); assay: as §2, with “alpha1beta1gamma2L” for “alpha1beta2gamma2L”; assay type: cell-based; details: Oocyte
[15] = target: T1, GABA-A receptor; alpha-1/beta-2/gamma-2 (Homo sapiens); assay: as §2, with “1” for “10”; assay type: cell-based; details: Oocyte
[16] = target: T1, GABA-A receptor; alpha-1/beta-2/gamma-2 (Homo sapiens); assay: as §2, with “0.01” for “10”; assay type: cell-based; details: Oocyte
[17] = target: T1, GABA-A receptor; alpha-1/beta-2/gamma-2 (Homo sapiens); assay: as §2, with “0.1” for “10”; assay type: cell-based; details: Oocyte

Row | Compound | Ki [3] [nM] | Ki [4] [nM] | Ratio Ki (Bos taurus) | also measured
1 | CN1C(=O)CN=C(c2ccccc2)c2cc(Cl)ccc21 |  |  |  | Activity (Mus musculus [1]): Active; Activity (Mus musculus [2]): Active
2 | CCOC(=O)c1ncn2c1CN=C(c1ccc(OC)cc1)c1cc(Cl)ccc1-2 | 227 | 210 |  | 
3 | CCOC(=O)c1ncn2c1CN=C(c1cccc([N+](=O)[O-])c1)c1cc(Cl)ccc1-2 | 2.3 | 1.7 | 0.99 | Ratio Ki (Homo sapiens): 0.98; Activity (Rattus norvegicus [5]): Active
4 | CCOC(=O)c1ncn2c1CN=C(c1ccc(Cl)cc1)c1cc(Cl)ccc1-2 | 210 | 236 | 1.3 | 
5 | CCOC(=O)c1ncn2c1C(C)N=C(c1ccccc1)c1ccccc1-2 (stereo unspecified) | 750 | 453 | 1.3 | 
6 | NC(=O)c1ncn2c1CN=C(c1ccc(Cl)cc1)c1cc(Cl)ccc1-2 |  | > 10000 |  | 
7 | CCOC(=O)c1ncn2c1C(C)N=C(c1ccc(F)cc1)c1cc(F)ccc1-2 (stereo unspecified) | 550 | 510 | 1.19 | 
8 | Clc1ccc(C2=NCc3c(-c4nnn[nH]4)ncn3-c3ccc(Cl)cc32)cc1 |  | > 10000 |  | 
9 | CN1C(=O)CN=C(c2ccccc2F)c2cc([N+](=O)[O-])ccc21 [FLUNITRAZEPAM] | 6.5 | 5.17 | 1.68 | Ratio Ki (Homo sapiens): 1.6; Activity (Rattus norvegicus [6]): Active
10 | CCOC(=O)c1ncn2c1CN=C(c1cccc([N+](=O)[O-])c1)c1cc(F)ccc1-2 |  |  |  | Activity [7]: -24%; Activity (Oocyte [8]): -2.5%; Activity [9]: 10%; Activity [10]: Active; Activity [11]: Active; Activity (Oocyte [12]): 27%; Activity (Oocyte [13]): Active; Activity [14]: -3.3%; Activity [15]: 14%
11 | CCOC(=O)c1ncn2c1CN=C(c1ccc(F)cc1)c1cc(Cl)ccc1-2 | 212 | 188 | 1.25 | 
12 | CCOC(=O)c1ncn2c1CN(C)C(=O)c1cc(F)ccc1-2 [FLUMAZENIL] |  | 1.9 |  | Activity (Rattus norvegicus [5]): Active
13 | CCOC(=O)c1ncn2c1CN=C(c1cccc3ccccc13)c1cc(Cl)ccc1-2 | 216 | 186 | 1.3 | 
14 | CNC(=O)c1ncn2c1CN=C(c1ccc(Cl)cc1)c1cc(Cl)ccc1-2 |  | > 10000 |  | 
15 | N#Cc1ncn2c1CN=C(c1ccc(Cl)cc1)c1cc(Cl)ccc1-2 |  | 1650 |  | 
16 | CCOC(=O)c1ncn2c1CN=C(c1ccc(Cl)cc1)c1ccc3ccccc3c1-2 |  | > 10000 |  | 
17 | CCOC(=O)c1ncn2c1CN=C(c1ccc(OC)cc1)c1ccccc1-2 | 120 | 110 | 0.78 | 
18 | CC(C)(C)OC(=O)c1ncn2c1CN=C(c1ccc(Cl)cc1)c1cc(Cl)ccc1-2 |  | 1300 |  | 
19 | CN(C)C(=O)c1ncn2c1CN=C(c1ccc(Cl)cc1)c1cc(Cl)ccc1-2 |  | > 10000 |  | 
20 | CCOC(=O)c1ncn2c1CN=C(c1ccc(F)cc1)c1ccccc1-2 | 20.8 | 11.5 | 0.77 | Ratio Ki (Homo sapiens): 0.96; Activity (Rattus norvegicus [5]): Active
21 | CCOC(=O)c1ncn2c1CN=C(c1ccc(Cl)cc1)c1ccccc1-2 | 22.5 | 12.7 | 0.84 | Ratio Ki (Homo sapiens): 0.87; Activity (Rattus norvegicus [5]): Active; Activity [7]: 6.3%; Activity (Oocyte [8]): 0%; Activity [9]: -7%; Activity [16]: 13%; Activity [10]: Active; Activity [11]: Active; Activity (Oocyte [12]): -0.5%; Activity [17]: 1%; Activity (Oocyte [13]): Active; Activity [14]: -18%; Activity [15]: 3.6%
22 | CCOC(=O)c1ncn2c1CN=C(c1ccc(C)cc1)c1cc(Cl)ccc1-2 | 178 | 199 | 1.05 | 
23 | O=C1OCCC2N=C(c3ccccc3)c3ccccc3-n3cnc1c32 (stereo unspecified) |  | 283 | 0.95 | 
